Laboratory results from ChEMBL document CHEMBL4364345, “Synthesis and evaluation of 1,3,4-oxadiazole derivatives for development as broad-spectrum antibiotics” (Bioorg Med Chem, 2019).
Values after ≈ are worked out from the molar mass of the structure shown.

How the values were obtained:
Bacteroides fragilis = test: Antimicrobial activity against Bacteroides fragilis ATCC 25285 at 50 ug/disk incubated for 20 +/- 4 hrs by agar disk diffusion method; format: functional; conditions: read-out: DIZ
Outline: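 Anaerobic disk diffusion: MH agar + 5% horse blood seeded from a 0.5 McFarland swab, with discs of 50 μg compound (10 μl of 5 g/L DMSO solution) and a DMSO control disc. Kept at 35 ± 2 °C under anaerobic conditions for 20 ± 4 h; inhibition diameters recorded.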

Proteus mirabilis = test: Antimicrobial activity against Proteus mirabilis clinical isolate at 50 ug/disk incubated for 20 +/- 4 hrs by agar disk diffusion method; format: functional; conditions: read-out: DIZ
Outline: (§1)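 Agar disk diffusion on Mueller-Hinton agar swab-seeded from a 0.5 McFarland inoculum (about 10^8 CFU/ml). Cellulose discs got 50 μg compound (10 μl of 5 g/L in DMSO); a 10 μL DMSO disc was the control. Incubated aerobically at 35 ± 2 °C for 20 ± 4 h, then growth-inhibition diameters measured.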

Staphylococcus aureus = test: Antimicrobial activity against Staphylococcus aureus clinical isolate at 50 ug/disk incubated for 20 +/- 4 hrs by agar disk diffusion method; format: functional; conditions: read-out: DIZ; outline: as §1
Escherichia coli [1] = test: Bactericidal activity against TolC deficient Escherichia coli BW25113 by broth microdilution method; format: functional
NCI-H727 = test: Cytotoxicity against human NCI-H727 cells assessed as decrease in cell viability in MTT assay; format: cell-based
Outline: (§2)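 Cell viability was measured by MTT on a robotic screening platform. Residual viability was expressed as a percentage of the mean viable cells in DMSO-treated controls. Under 25-30% viability was considered cytotoxic, and IC50 values were derived.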

Caco-2 = test: Cytotoxicity against human Caco2 cells assessed as decrease in cell viability in MTT assay; format: cell-based; outline: as §2
[2] = tested on: Mycolicibacterium fortuitum; test: Antimicrobial activity against Mycobacterium fortuitum clinical isolate at 50 ug/disk incubated for 4 days by agar disk diffusion method; format: functional; conditions: 96 h, read-out: DIZ
Outline: (§3)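 On MH agar with 5% horse blood, a 0.5 McFarland inoculum was swabbed and discs with 50 μg compound (from 5 g/L in DMSO) were laid down, alongside a DMSO control disc. Incubation was humid and aerobic at 35 ± 2 °C for 4 days, then growth-inhibition diameters were measured.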

MDA-MB-231 = test: Cytotoxicity against human MDA-MB-231 cells assessed as decrease in cell viability in MTT assay; format: cell-based; outline: as §2
Morganella morganii [3] = test: Antimicrobial activity against Morganella morganii EB6 clinical isolate at 50 ug/disk incubated for 20 +/- 4 hrs by agar disk diffusion method; format: functional; conditions: read-out: DIZ; outline: as §1
Klebsiella pneumoniae = test: Antimicrobial activity against Klebsiella pneumoniae clinical isolate at 50 ug/disk incubated for 20 +/- 4 hrs by agar disk diffusion method; format: functional; conditions: read-out: DIZ; outline: as §1
Enterococcus faecalis [4] = test: Synergistic antimicrobial activity against Enterococcus faecalis ATCC 29212 assessed as DIZ at 50 ug/disk incubated for 20 +/- 4 hrs in presence of rifampicin by agar disk diffusion method (reference value: 20 millimeter); format: functional; conditions: read-out: DIZ
Enterococcus faecium [5] = test: Synergistic antimicrobial activity against Enterococcus faecium AUS0004 assessed as DIZ at 50 ug/disk incubated for 20 +/- 4 hrs in presence of erythromycin by agar disk diffusion method (reference value: 6 millimeter); format: functional; conditions: read-out: DIZ
[6] = tested on: Mycobacteroides abscessus; test: Antimicrobial activity against Mycobacterium abscessus clinical isolate at 50 ug/disk incubated for 4 days by agar disk diffusion method; format: functional; conditions: 96 h, read-out: DIZ; outline: as §3
Escherichia coli [7] = test: Antimicrobial activity against arfA-arfB TolC deficient Escherichia coli BW25113 by agar disk diffusion method; format: functional
Listeria monocytogenes [8] = test: Synergistic antimicrobial activity against Listeria monocytogenes clinical isolate assessed as DIZ at 50 ug/disk incubated for 20 +/- 4 hrs in presence of fosfomycin by agar disk diffusion method (reference value: 6 millimeter); format: functional; conditions: read-out: DIZ
PC-3 = test: Cytotoxicity against human PC3 cells assessed as decrease in cell viability in MTT assay; format: cell-based; outline: as §2
Enterococcus faecium [9] = test: Synergistic antimicrobial activity against Enterococcus faecium AUS0004 assessed as DIZ at 50 ug/disk incubated for 20 +/- 4 hrs in presence of ampicillin by agar disk diffusion method (reference value: 6 millimeter); format: functional; conditions: read-out: DIZ
Escherichia coli [10] = test: Antimicrobial activity against TolC deficient Escherichia coli BW25113 by broth microdilution method; format: functional
Outline: (§4)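 MIC by broth microdilution per EUCAST guidelines, in E. coli BW25113 and its previously described deletion derivative.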

[11] = Cytotoxicity against human NHFB cells assessed as decrease in cell viability in MTT assay; format: cell-based; outline: as §2
Enterococcus faecium [12] = test: Synergistic antimicrobial activity against Enterococcus faecium AUS0004 assessed as DIZ at 50 ug/disk incubated for 20 +/- 4 hrs in presence of rifampicin by agar disk diffusion method (reference value: 10 millimeter); format: functional; conditions: read-out: DIZ
Listeria monocytogenes [13] = test: Synergistic antimicrobial activity against Listeria monocytogenes clinical isolate assessed as DIZ at 50 ug/disk incubated for 20 +/- 4 hrs in presence of moxalactam by agar disk diffusion method (reference value: 13 millimeter); format: functional; conditions: read-out: DIZ
Enterococcus faecium [14] = test: Antimicrobial activity against Enterococcus faecium AUS0004 at 50 ug/disk incubated for 20 +/- 4 hrs by agar disk diffusion method; format: functional; conditions: read-out: DIZ; outline: as §1
Streptococcus pyogenes = test: Antimicrobial activity against Streptococcus pyogenes clinical isolate by broth microdilution method; format: functional
Outline: (§5)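 MICs were set by broth microdilution following EUCAST guidelines, from three independent experiments reported as values or ranges. MICs were measured only where disk-diffusion inhibition diameters were 9 mm or more.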

Enterococcus faecalis [15] = test: Synergistic antimicrobial activity against Enterococcus faecalis ATCC 29212 assessed as DIZ at 50 ug/disk incubated for 20 +/- 4 hrs in presence of erythromycin by agar disk diffusion method (reference value: 20 millimeter); format: functional; conditions: read-out: DIZ
Enterococcus faecium [16] = test: Synergistic antimicrobial activity against Enterococcus faecium AUS0004 assessed as DIZ at 50 ug/disk incubated for 20 +/- 4 hrs in presence of streptomycin by agar disk diffusion method (reference value: 22 millimeter); format: functional; conditions: read-out: DIZ
Enterococcus faecium [17] = test: Antimicrobial activity against Enterococcus faecium AUS0004 by broth microdilution method; format: functional; outline: as §5
Proteus vulgaris = test: Antimicrobial activity against Proteus vulgaris clinical isolate at 50 ug/disk incubated for 20 +/- 4 hrs by agar disk diffusion method; format: functional; conditions: read-out: DIZ; outline: as §1
Huh-7 = test: Cytotoxicity against human HuH7 cells assessed as decrease in cell viability in MTT assay; format: cell-based; outline: as §2
Escherichia coli [18] = test: Antimicrobial activity against Escherichia coli BW25113 by broth microdilution method; format: functional; outline: as §4
[19] = tested on: Mycolicibacterium fortuitum; test: Antimicrobial activity against Mycobacterium fortuitum clinical isolate by broth microdilution method; format: functional; outline: as §5
Morganella morganii [20] = test: Antimicrobial activity against Morganella morganii EB8clinical isolate at 50 ug/disk incubated for 20 +/- 4 hrs by agar disk diffusion method; format: functional; conditions: EB8, read-out: DIZ; outline: as §1
Pseudomonas aeruginosa = test: Antimicrobial activity against Pseudomonas aeruginosa clinical isolate at 50 ug/disk incubated for 20 +/- 4 hrs by agar disk diffusion method; format: functional; conditions: read-out: DIZ; outline: as §1
Escherichia coli [21] = test: Antimicrobial activity against ssrA-TolC deficient Escherichia coli BW25113 by agar disk diffusion method; format: functional
Listeria monocytogenes [22] = test: Antimicrobial activity against Listeria monocytogenes clinical isolate at 50 ug/disk incubated for 20 +/- 4 hrs by agar disk diffusion method; format: functional; conditions: read-out: DIZ
Outline: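 Disk diffusion on MH agar with 5% horse blood, seeded by swab from a 0.5 McFarland suspension. Discs held 50 μg compound from a 5 g/L DMSO solution, with a DMSO-only control disc. Aerobic incubation at 35 ± 2 °C for 20 ± 4 h; inhibition zone diameter read.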

SMILES	zone of inhibition at 50 µg/disc (Bacteroides fragilis)	zone of inhibition at 50 µg/disc (Proteus mirabilis)	zone of inhibition at 50 µg/disc (Staphylococcus aureus)	IC50 (Caco-2)	zone of inhibition at 50 µg/disc [2]	IC50 (MDA-MB-231)	zone of inhibition at 50 µg/disc (Morganella morganii [3])	zone of inhibition at 50 µg/disc (Klebsiella pneumoniae)	zone of inhibition at 50 µg/disc (Enterococcus faecalis [4])	zone of inhibition at 50 µg/disc (Enterococcus faecium [5])	zone of inhibition at 50 µg/disc [6]	diameter of the inhibition zone (DIZ) (Escherichia coli [7])	zone of inhibition at 50 µg/disc (Listeria monocytogenes [8])	IC50 (PC-3)	zone of inhibition at 50 µg/disc (Enterococcus faecium [9])	IC50 [11]	zone of inhibition at 50 µg/disc (Enterococcus faecium [12])	zone of inhibition at 50 µg/disc (Listeria monocytogenes [13])	zone of inhibition at 50 µg/disc (Enterococcus faecium [14])	MIC (Streptococcus pyogenes)	further results
O=C(Nc1nnc(-c2ccc(C(F)(F)F)cc2)o1)c1ccc(Cl)nc1	16 mm	6 mm	30 mm	> 25000 nM	19 mm	> 25 µM	6 mm	6 mm	23 mm	22 mm	14 mm	22.05 mm	29 mm	> 25000 nM	24 mm	> 25 µM	22 mm	30 mm	23 mm	32 µg/mL (≈ 86.8 µM)	MBC (Escherichia coli [1]): > 32 µM; IC50 (NCI-H727): > 25 µM; MIC (Escherichia coli [10]): 1 µM (≈ 0.369 µg/mL); zone of inhibition at 50 µg/disc (Enterococcus faecalis [15]): 23 mm; zone of inhibition at 50 µg/disc (Enterococcus faecium [16]): 26 mm; MIC (Enterococcus faecium [17]): 2 µg/mL (≈ 5.42 µM); zone of inhibition at 50 µg/disc (Proteus vulgaris): 8 mm; IC50 (Huh-7): > 25000 nM; MIC (Escherichia coli [18]): > 128 µM; MIC [19]: 8 µg/mL (≈ 21.7 µM); zone of inhibition at 50 µg/disc (Morganella morganii [20]): 6 mm; zone of inhibition at 50 µg/disc (Pseudomonas aeruginosa): 6 mm; diameter of the inhibition zone (DIZ) (Escherichia coli [21]): 27 mm; zone of inhibition at 50 µg/disc (Listeria monocytogenes [22]): 31 mm
O=C(Nc1ncc(-c2ccc(F)cc2)o1)c1ccc(Cl)cc1	8 mm	6 mm	20 mm	3000 nM	12 mm	5 µM	6 mm	6 mm	20 mm	12 mm	7 mm	14 mm	15 mm	2000 nM	13 mm	> 25 µM	15 mm	17 mm	12 mm	32 to 64 µg/mL (≈ 101 to 202 µM)	zone of inhibition at 50 µg/disc (Enterococcus faecalis [15]): 20 mm; zone of inhibition at 50 µg/disc (Enterococcus faecium [16]): 21 mm; MIC (Enterococcus faecium [17]): 1 to 4 µg/mL (≈ 3.16 to 12.6 µM); zone of inhibition at 50 µg/disc (Proteus vulgaris): 10 mm; IC50 (Huh-7): 3000 nM; MIC (Escherichia coli [18]): > 128 µM; MIC [19]: 32 to 64 µg/mL (≈ 101 to 202 µM); zone of inhibition at 50 µg/disc (Morganella morganii [20]): 6 mm; zone of inhibition at 50 µg/disc (Pseudomonas aeruginosa): 6 mm; diameter of the inhibition zone (DIZ) (Escherichia coli [21]): 13 mm; zone of inhibition at 50 µg/disc (Listeria monocytogenes [22]): 17 mm
